The record followed here is ChEMBL document CHEMBL1152584, “Synthesis of heteroaromatic tropeines and heterogeneous binding to glycine receptors” (Bioorg Med Chem, 2009).

Experiment [1] deals with T1, Glycine receptor subunit alpha-1 (Rattus norvegicus, UniProt P07727).
T1 sequence (P07727 whole entry): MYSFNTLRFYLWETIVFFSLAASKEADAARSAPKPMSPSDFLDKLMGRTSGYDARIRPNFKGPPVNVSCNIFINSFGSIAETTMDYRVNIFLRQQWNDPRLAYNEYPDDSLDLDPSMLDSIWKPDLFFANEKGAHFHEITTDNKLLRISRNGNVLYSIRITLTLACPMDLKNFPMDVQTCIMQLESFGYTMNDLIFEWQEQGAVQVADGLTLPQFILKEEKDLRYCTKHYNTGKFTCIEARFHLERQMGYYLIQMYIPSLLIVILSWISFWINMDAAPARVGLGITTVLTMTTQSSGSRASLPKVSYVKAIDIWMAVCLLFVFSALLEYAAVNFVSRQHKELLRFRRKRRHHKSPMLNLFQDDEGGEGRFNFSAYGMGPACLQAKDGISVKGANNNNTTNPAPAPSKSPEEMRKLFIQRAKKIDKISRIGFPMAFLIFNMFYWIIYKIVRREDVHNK
In words: Displacement of [3H]strychnine from GlyR in Wistar rat spinal cord by scintillation spectrometry. Summed up:
(§1)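 Duplicate aliquots filtered, washed with ice-cold buffer, counted by scintillation. Nonspecific binding defined with 2 mM glycine. IC50 and Hill slope from nonlinear sigmoidal fitting. Two-site fits used pooled data, chosen by F test.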
For orientation: In a radioligand displacement assay an active substance lowers the binding of a labelled ligand.

The target of experiment [2] is T2, Glycine receptor subunit alpha-1 (Rattus norvegicus) (UniProt P07727).
T2 sequence (whole entry): T1 sequence (P07727 whole entry)
The experiment in a line: Selectivity ratio of IC50 for GlyR low affinity site to IC50 for GlyR high affinity site in Wistar rat spinal cord.

Experiment [3] has as its target T1, Glycine receptor subunit alpha-1. The experiment in a line: Displacement of [3H]strychnine from GlyR low affinity site in Wistar rat spinal cord by scintillation spectrometry. In short, it runs like this: as §1
For experiment [4] the target is unchanged. In words: Displacement of [3H]strychnine from GlyR high affinity site in Wistar rat spinal cord by scintillation spectrometry. Summed up: as §1
For experiment [5], the target named is T3, 5-hydroxytryptamine receptor 3A (Rattus norvegicus, UniProt P35563).
T3 sequence (P35563 whole entry): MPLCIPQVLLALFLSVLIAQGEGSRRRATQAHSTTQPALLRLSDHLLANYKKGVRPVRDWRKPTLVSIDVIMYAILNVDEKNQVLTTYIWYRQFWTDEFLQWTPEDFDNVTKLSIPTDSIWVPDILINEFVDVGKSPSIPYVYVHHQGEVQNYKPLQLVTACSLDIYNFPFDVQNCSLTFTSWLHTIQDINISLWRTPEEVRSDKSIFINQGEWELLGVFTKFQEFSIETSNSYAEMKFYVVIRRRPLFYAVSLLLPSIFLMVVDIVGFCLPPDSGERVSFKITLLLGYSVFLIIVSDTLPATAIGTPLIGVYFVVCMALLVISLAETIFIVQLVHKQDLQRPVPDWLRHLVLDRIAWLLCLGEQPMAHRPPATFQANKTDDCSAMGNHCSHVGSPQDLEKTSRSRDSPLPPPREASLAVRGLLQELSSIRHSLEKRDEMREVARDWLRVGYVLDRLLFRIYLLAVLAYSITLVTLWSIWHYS
The experiment in a line: Displacement of [3H]granisectron from 5HT3 receptor in Wistar rat forebrain. In short, it runs like this: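 Crude membranes from male rat forebrain (cortex + hippocampus), homogenized in 10 mM HEPES/140 mM NaCl pH 7.5, centrifuged, washed, frozen; thawed and spun before use. Incubated with 0.2 nM [3H]granisetron at 0 °C for 2.5 h. Nonspecific binding defined with 10 µM granisetron.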

Experiment [6] addresses T1, Glycine receptor subunit alpha-1. The experiment in a line: Displacement of [3H]strychnine from GlyR in Wistar rat spinal cord by scintillation spectrometry in presence of 10 uM glycine. In short, it runs like this:
as §1

Experiment [7] has the same target. The experiment in a line: Displacement of [3H]strychnine from GlyR high affinity site in Wistar rat spinal cord by scintillation spectrometry in presence of 10 uM glycine. In short, it runs like this:
as §1

Experiment [8] shares this target. In words: Displacement of [3H]strychnine from GlyR low affinity site in Wistar rat spinal cord by scintillation spectrometry in presence of 10 uM glycine. Summed up:
as §1

Take `CN1[C@@H]2CC[C@H]1C[C@@H](OC(=O)c1cccn1C)C2`: the IC50 in experiment [1] is 7590 nM. For the same compound, the Ratio IC50 in experiment [2] was > 1.
In the case of `CN1[C@@H]2CC[C@H]1C[C@H](OC(=O)c1cc3ccccc3[nH]1)C2`, the results for the IC50 in experiment [1], in experiment [3] and in experiment [4] were 4680 nM, 7940 nM and 60.3 nM, respectively. Also, the Ratio IC50 in experiment [2] came to 133.
Turning to `O=C(O[C@H]1C[C@H]2CC[C@@H](C1)N2)c1cnc2ccccc2c1`, in experiment [1], the IC50 was 166 nM. In addition, in experiment [2], the Ratio IC50 came out at 1.
In the case of `CN1[C@@H]2CC[C@H]1C[C@@H](OC(=O)c1cc3ccccc3n1C)C2`, the IC50 in experiment [5] is 18 nM; in experiment [1], 1580 nM; in experiment [3], 2400 nM; in experiment [4] it was 10.2 nM. The Ratio IC50 in experiment [2] was 240.
In experiment [1], `O=C(O[C@H]1C[C@H]2CC[C@@H](C1)N2)c1cccnc1` showed an IC50 of 100 nM. In addition, in experiment [2], the Ratio IC50 was 1.
For the compound `CN1[C@@H]2CC[C@H]1C[C@@H](OC(=O)c1ccco1)C2`, the IC50 in experiment [1] was 5620 nM; in experiment [3] it was 10000 nM; in experiment [4] it was 50.1 nM. Moreover, the Ratio IC50 in experiment [2] was determined as 200.
Take `O=C(O[C@H]1C[C@H]2CC[C@@H](C1)N2)c1ccc[nH]1`: the IC50 in experiment [1] is 129 nM. Moreover, the Ratio IC50 in experiment [2] was found to be 1.
In turn, `O=C(O[C@H]1C[C@H]2CC[C@@H](C1)N2)c1ccco1` showed an IC50 in experiment [1] of 79.4 nM. In experiment [2], the Ratio IC50 was determined as 1.
With `CN1[C@@H]2CC[C@H]1C[C@@H](OC(=O)c1cccnc1)C2`, the IC50 in experiment [1] is 4270 nM; in experiment [3], 22900 nM; in experiment [4] it was 58.9 nM. In addition, the Ratio IC50 in experiment [2] stood at 390.
With `Cn1c(C(=O)O[C@H]2C[C@H]3CC[C@@H](C2)N3)cc2ccccc21`, the IC50 in experiment [5] was 25 nM; in experiment [6], 70.8 nM; in experiment [7] it was 1.07 nM; in experiment [1], 33.9 nM; in experiment [3] it was 126 nM; in experiment [4], 11.5 nM. In addition, the IC50 in experiment [8] is 135 nM. For the same compound, the Ratio IC50 in experiment [2] was 11.
Consider `CN1[C@@H]2CC[C@H]1C[C@@H](OC(=O)c1cccs1)C2`, for which the values for the IC50 in experiment [1], in experiment [3] and in experiment [4] were 1910 nM, 4270 nM and 89.1 nM, respectively. Besides, in experiment [2], the Ratio IC50 turned out to be 47.
The matching figures for `CN1[C@@H]2CC[C@H]1C[C@@H](OC(=O)c1ccc[nH]1)C2`: 11200 nM, 20900 nM, 33.9 nM and 615.
With `CN1[C@@H]2CC[C@H]1C[C@@H](OC(=O)c1cnc3ccccc3c1)C2`, the IC50 in experiment [1] was 1910 nM; in experiment [3], 5500 nM; in experiment [4], 72.4 nM. In addition, the Ratio IC50 in experiment [2] was determined as 76.
In experiment [1], `O=C(O[C@H]1C[C@H]2CC[C@@H](C1)N2)c1cccs1` had an IC50 of 41.7 nM. In experiment [2], the Ratio IC50 worked out at 1.
Regarding `O=C(O[C@H]1C[C@H]2CC[C@@H](C1)N2)c1cc2ccccc2[nH]1`, the IC50 in experiment [5] is 32 nM; in experiment [1] it was 234 nM. Besides, in experiment [2], the Ratio IC50 was found to be 1.

The IC50 is the midpoint of a concentration-inhibition curve.
